Compound activity from PubChem.
An excerpt weighted towards active compounds, which were near 8.7% of everything screened.
PostGolgi yeast: growth inhibition of a yeast mutant, post-Golgi transport screen | post-Golgi transport phenotypic cell assay | inhibition, % at 10 µM | 98,000 tested, 0.9% active;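 note: yeast cells grown in 1536-well plates; yeast grown about 18 h at 30C before absorbance read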
Cav3 T inh: inhibitors of human Cav3.2 T-type calcium channel; O95180; Cav3.2-expressing cells, Fluo-4 calcium fluorescence FDSS; active compounds read low; 100,000 tested, 4% active; AID 449739; B-score at 10 µM;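 active = single-dose well whose peak fluorescence ratio is a statistical outlier from its plate by either plate-standardised score or position-corrected B-score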
PostGolgi ctrl: yeast control strain growth, post-Golgi counter-screen. 98,000 tested, 5% active. efflux-deficient yeast background strain, growth absorbance A615, 16 h. inhibition, % at 10 µM
E coli WT exp: blocks growth of wild type E. coli BW25113; growth inhibition, % at 100 µM; OD600 absorbance; 98,000 tested, 0.15% active;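 active = growth inhibition above about 50% at one test dose, limit read from the data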;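 note: growth measured after 20 h incubation at 37 °C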
PTK2B oligo ant: blocks oligomerization of human Pyk2 in cells; Q14289; Q293 cells, Pyk2 FERM NanoBiT luminescence; active compounds read low; z-score (the deposit names both 25 µM and 10 µM); 99,000 tested, 0.83% active;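 active = Z-score of -3 or lower, scaled per plate to the spread of control and sample wells; inactive = z-score above -3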;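 note: negative z-score means lost luminescence so less FERM oligomerization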
Ecoli tolC: growth inhibitors of E. coli BW25113 tolC mutant; growth inhibition, % at 10 µM (by protocol); 65,000 tested, 2.2% active; AID 573; OD615;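 active = growth inhibition at or above a cutoff equal to the mean over every tested compound plus 3 SD, cut at about 60% in these data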;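 note: growth measured after 20 h incubation at 37 °C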
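Material: E. coli BW25113 ΔtolC::kan, tolC deletion mutant strain. Measure: percent growth inhibition. Schedule: 37 °C, 20 h exposure. Doses: single-point testing at 10 µM. Signal: A615 absorbance measurement. Buffer or medium: kanamycin-containing LB broth (50 µg/mL).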
* marks the source's active call; other numbers are inactive results. Cut-off read from the data, not from the text of the source, unless noted: active = inhibition above about 30%; inactive = the rest.

What do the screens show for `COCCNC(=O)CN1CCC(NC(=O)C(C)(C)C)CC1`?
PostGolgi yeast: 37.0*; Cav3 T inh: -0.0024; PostGolgi ctrl: 13.3; E coli WT exp: -5.0; PTK2B oligo ant: -0.23

Results for CCc1sc(C(=O)Nc2cccc(C(C)=O)c2)cc1C ?
PTK2B oligo ant: -0.51

What do the screens show for `CC1CCN(S(=O)(=O)c2ccc(Cl)cc2Br)CC1`?
PostGolgi yeast: 6.2; Cav3 T inh: -0.678; PostGolgi ctrl: 8.6; E coli WT exp: 8.0; PTK2B oligo ant: -0.24; Ecoli tolC: 97.9*

Results for Cc1cc(Cl)ccc1OCC(=O)N1CCCCC1 ?
PostGolgi yeast: -3.2; Cav3 T inh: -0.0939; PostGolgi ctrl: 4.3; E coli WT exp: 7.0; PTK2B oligo ant: 1.55; Ecoli tolC: 1.6

Results for c1coc(-c2nnc3sc(Cc4cccs4)nn23)c1 ?
PostGolgi yeast: 21.1; Cav3 T inh: 0.0874; PostGolgi ctrl: 1.8; E coli WT exp: 9.0; PTK2B oligo ant: 0.27; Ecoli tolC: 8.9

Results for CC(=O)Nc1sc2c(c1CN1CCN(c3ccccn3)CC1)CCCC2 ?
Cav3 T inh: -0.739; PTK2B oligo ant: -0.58; Ecoli tolC: 20.9

How did O=C(NC(=S)N(CCCCO)C1CCCCC1)c1sc2ccccc2c1Cl do in these assays?
PostGolgi yeast: -1.1; Cav3 T inh: -1.72; PostGolgi ctrl: 17.6; E coli WT exp: -2.0; PTK2B oligo ant: 0.35

Results for CCOC(=O)C(C(=O)OCC)c1cc(Br)c2noc3c2c1C(=O)c1ccccc1-3 ?
PostGolgi yeast: -3.0; Cav3 T inh: -5.49*; PostGolgi ctrl: 3.5; E coli WT exp: -4.0; PTK2B oligo ant: -0.64; Ecoli tolC: 4.9

What do the screens show for `COC(=O)CSc1ncnc2c1sc1nc(-c3ccco3)c3c(c12)CC(C)(C)OC3`?
PostGolgi yeast: -3.6; PostGolgi ctrl: 25.4; E coli WT exp: 2.0; Ecoli tolC: 5.3

How did CCN(CCNC(=O)Cn1cc2c(n1)CCCC2)c1ccccc1 do in these assays?
PostGolgi yeast: 2.0; Cav3 T inh: -0.38; PostGolgi ctrl: 9.3; E coli WT exp: -2.0; Ecoli tolC: 1.3

How did CC(C)(C)n1nc(-c2ccc(Cl)cc2)c2c(N)ncnc21 do in these assays?
PostGolgi yeast: 1.5; Cav3 T inh: -0.276; PostGolgi ctrl: 65.1*; E coli WT exp: -4.0; PTK2B oligo ant: -0.65

How did Nc1nc(-c2ccc(Cl)cc2Cl)cn1N do in these assays?
PostGolgi yeast: -4.8; Cav3 T inh: 0.277; PostGolgi ctrl: 14.8; E coli WT exp: 15.0; PTK2B oligo ant: -0.07; Ecoli tolC: 24.3

What do the screens show for `Cc1ccc(N(CC(=O)N/N=C/c2ccc(OC3CSC3)cc2)S(=O)(=O)c2ccccc2)cc1`?
PostGolgi yeast: -9.9; Cav3 T inh: -2.71*; PostGolgi ctrl: 7.1; E coli WT exp: -9.0; PTK2B oligo ant: -1.35

What do the screens show for `CCCCc1ccc(C2C(C#N)=C(N)SC(N)=C2C#N)s1`?
PostGolgi yeast: 4.4; Cav3 T inh: 2.32; PostGolgi ctrl: 4.5; E coli WT exp: 15.0; Ecoli tolC: 93.0*

How did COc1ccccc1N(C(=O)NCc1ccccc1)C1=NCC(C)S1 (stereo not drawn) do in these assays?
PostGolgi yeast: -4.2; Cav3 T inh: -4.69*; PostGolgi ctrl: 48.0*; E coli WT exp: -2.0; Ecoli tolC: 51.5

How did COC(=O)c1c(C)oc2ccc(OC(=O)c3cccs3)cc12 do in these assays?
PostGolgi yeast: -11.7; Cav3 T inh: -0.0244; PostGolgi ctrl: 2.7; E coli WT exp: -15.0; PTK2B oligo ant: 0.98; Ecoli tolC: 83.8*

What do the screens show for `COc1ccc2nc(C3CCCCC3)c3c(c2c1)CCC3`?
Cav3 T inh: 0.476

What do the screens show for `CCCC(=O)c1ccc(N2CCN(C(=O)OCC)CC2)c(F)c1`?
PostGolgi yeast: -5.6; Cav3 T inh: 0.882; PostGolgi ctrl: 2.9; E coli WT exp: 9.0; PTK2B oligo ant: 0.6; Ecoli tolC: 29.4

Results for COc1ccc(S(=O)(=O)Nc2ccc3ccccc3c2)cc1C ?
PostGolgi yeast: 0.9; Cav3 T inh: -1.49; PostGolgi ctrl: 5.7; E coli WT exp: 0.0; PTK2B oligo ant: -3.23*

What do the screens show for `CCn1c(SCC(=O)Nc2cc3oc4ccccc4c3cc2OC)nnc1-c1cccs1`?
PostGolgi yeast: -0.2; Cav3 T inh: -0.45; PostGolgi ctrl: 46.8*; E coli WT exp: -10.0; PTK2B oligo ant: -2.24; Ecoli tolC: 17.1
